From ChEMBL document CHEMBL1158041, “Diterpenoids, norditerpenoids, and secosteroids from the Formosan soft coral Cespitularia hypotentaculata” (2006) come the findings set out here.

SMILES strings stand for the structures. Values after ≈ are worked out from the molar mass of the structure shown.

One experiment has as its system P388. As to the kind of experiment: Cytotoxicity against mouse P388. The experiment is classed as functional. Summed up: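 Murine P-388 leukemia cells were a gift from an academic laboratory; cytotoxicity reported as ED50 in µg/mL.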
Another experiment deals with HT-29. As to the kind of experiment: Cytotoxicity against human HT-29. The experiment is classed as functional. In short, it runs like this:
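HT-29 human colon cells obtained from the American Type Culture Collection; cytotoxicity reported as ED50 in µg/mL.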

The mark [1] stands for this setting: read-out: ED50 (the source's name).

Take `C=C1CC[C@@H]2CCC3=C(C(=O)[C@H](C3=O)/C(C)=C/[C@@H](O)C1)C2(C)C`: the Activity entry with P388 and with HT-29 was “Not toxic” in each case.
Take `CC(C)CCC[C@@H](C)[C@H]1CC[C@@H]([C@@H]2C[C@H]3O[C@]34C[C@@H](O)CC[C@]4(C)C2=O)[C@]1(C)CCO`: in the experiment on P388, the Activity entry was “Not toxic”. Moreover, in the experiment with HT-29 (setting [1]), the EC50 worked out at 1 µg/mL (≈ 2.3 µM).
For the compound `C=C1CC[C@@H]2CCC3=C(C(=O)[C@H]([C@H]3O)[C@@]3(C)O[C@@H]3[C@@H](O)C1)C2(C)C`, the Activity result with P388 and in the experiment on HT-29 was “Not toxic” each time.
For `C=C1CC[C@@H]2CCC3=C(C(=O)[C@H](C3=O)/C(C)=C/[C@@H](OC(C)=O)C1)C2(C)C`, the Activity entry in the experiment on P388 and in the experiment on HT-29 was “Not toxic” throughout.
For `C=C1CC[C@@H]2O[C@@]2(C)CC[C@@H]2/C(=C/C=C/C(C)C)C(=O)OC[C@@H]12`, the Activity entry in the experiment on P388 and in the experiment with HT-29 was “Not toxic” each time.
For the compound `CC(C)[C@@H](C)[C@@]1(C)C[C@@H]1[C@@H](C)[C@H]1CC[C@@H]([C@@H]2C[C@H]3O[C@]34C[C@@H](O)CC[C@]4(C)C2=O)[C@]1(C)CCO`, the Activity entry in the experiment with P388 and in the experiment with HT-29 was “Not toxic” each time.
With `C=C1CC[C@@H]2CCC3=C(C2(C)C)[C@@](OC)(C/C(C)=C/[C@@H](O)C1)OC3=O`, the Activity entry in the experiment with P388 and in the experiment with HT-29 was “Not toxic” in each case.
As for `C=C1CC[C@@H]2CC[C@H](O)[C@@](O)(C(=O)C/C(C)=C/[C@@H](O)C1)C2(C)C`, the Activity result with P388 and in the experiment on HT-29 was “Not toxic” each time.
As for `C=C1CC[C@@H]2CC[C@H](OC(=O)C/C(C)=C/[C@@H](O)C1)C(=O)C2(C)C`, the Activity entry with P388 and in the experiment on HT-29 was “Not toxic” in each case.
On to `C=C1CC[C@@H]2CCC3=C([C@@H](C/C(C)=C/[C@@H](O)C1)OC3=O)C2(C)C` [CESPITULARIN O], for which, in the experiment on P388 (setting [1]), the EC50 came to 3.4 µg/mL (≈ 10.7 µM). The Activity result in the experiment on HT-29 was “Not toxic”.
As to `C=C1CC[C@@H]2CCC3=C(C(=O)[C@@H](/C(C)=C/[C@@H](OC(C)=O)C1)[C@H]3O)C2(C)C`, the Activity entry in the experiment on P388 and in the experiment on HT-29 was “Not toxic” throughout.
Turning to `C=C1CC[C@@H]2CC[C@@H](O)[C@@](O)(C(=O)C/C(C)=C/[C@@H](O)C1)C2(C)C`, the Activity result with P388 and in the experiment on HT-29 was “Not toxic” each time.
